pEC50: −log10 of the molar value.
What was measured:
[1] = molecular target: Beta-2 adrenergic receptor (Cavia porcellus, UniProt Q8K4Z4); assay: Agonist activity at adrenergic beta2 receptor in guinea pig trachea assessed as inhibition of electrically-stimulated contraction; assay type: functional
[2] = tested on: Liver microsomes; assay: Metabolic stability in human liver microsomes with 125 pmol/mL P450 assessed as compound turnover ratio at 5 uM after 30 mins by LC-MS method relative to verapamil; assay type: ADME, Microsome; settings: 0.5 h
[3] = molecular target: Beta-3 adrenergic receptor (Homo sapiens, UniProt P13945); assay: Agonist activity at human adrenergic beta3 receptor expressed in CHO cells assessed as cAMP accumulation; assay type: functional, cell-based
[4] = molecular target: Beta-1 adrenergic receptor (Homo sapiens, UniProt P08588); assay: Agonist activity at human adrenergic beta1 receptor expressed in CHO cells assessed as cAMP accumulation; assay type: functional, cell-based
[5] = molecular target: Beta-2 adrenergic receptor (Homo sapiens, UniProt P07550); assay: Agonist activity at human adrenergic beta2 receptor expressed in CHO cells assessed as cAMP accumulation; assay type: functional, cell-based
[6] = tested on: Cavia porcellus; assay: Bronchodilatory activity against histamine-induced bronchospasm in guinea pig administered via nebulizer; assay type: functional
Procedure, shortened: (§1)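 Guinea pigs; agonist given as nebulised solution in dimethyl acetamide-saline vehicle at EC90 dose or 10-fold EC90 dose. Duration expressed as time to 50% recovery.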

[7] = Oral bioavailability in Beagle dog at 0.25 mg/kg by LC-MS/MS; assay type: ADME, organism-based, Canis lupus familiaris; settings: in vivo
Procedure, shortened: (§2)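 Female beagle dogs (n = 2), fasted 18 h, crossover design. Oral 0.25 mg base/kg by gavage in DMSO-PEG 200-distilled water (5:30:65); iv 0.052 mg base/kg via cephalic vein in DMSO-PEG 200-saline (10:45:45). Jugular blood sampled 0.03 (iv only) to 8 h. Plasma assayed by LC–MS/MS; noncompartmental parameters.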

[8] = Cmax in Beagle dog at 0.25 mg/kg, po by LC-MS/MS; assay type: ADME, organism-based, Canis lupus familiaris; design: dose 0.25 mg/kg, route oral; settings: in vivo; procedure, shortened: as §2
[9] = Half life in Beagle dog at 0.052 mg/kg, iv by LC-MS/MS; assay type: ADME, organism-based, Canis lupus familiaris; design: dose 0.052 mg/kg, route intravenous; settings: in vivo; procedure, shortened: as §2
[10] = Volume of distribution at steady state in Beagle dog at 0.052 mg/kg, iv by LC-MS/MS; assay type: ADME, organism-based, Canis lupus familiaris; design: dose 0.052 mg/kg, route intravenous; settings: in vivo, read-out: Vdss; procedure, shortened: as §2
[11] = Plasma clearance in Beagle dog at 0.052 mg/kg, iv by LC-MS/MS; assay type: ADME, organism-based, Canis lupus familiaris; design: dose 0.052 mg/kg, route intravenous; procedure, shortened: as §2
[12] = Oral bioavailability in Han Wistar rat at 2.0 mg/kg by LC-MS/MS; assay type: ADME, organism-based; settings: in vivo
Procedure, shortened: (§3)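 Male Han Wistar rats, fasted 18 h. Oral dose 2.0 mg base/kg by gavage in DMSO-PEG 200-distilled water (5:30:65); iv dose 0.25 mg base/kg via tail vein in DMSO-PEG 200-saline (10:45:45). Blood sampled 0.03 (iv only) to 8 h post dose, n = 2 animals/time-point. Plasma assayed by LC–MS/MS; parameters from noncompartmental analysis.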

[13] = Volume of distribution at steady state in Han Wistar rat at 0.25 mg/kg, iv by LC-MS/MS; assay type: ADME, organism-based; design: dose 0.25 mg/kg, route intravenous; settings: in vivo, read-out: Vdss; procedure, shortened: as §3
[14] = Half life in Han Wistar rat at 0.25 mg/kg, iv by LC-MS/MS; assay type: ADME, organism-based; design: dose 0.25 mg/kg, route intravenous; settings: in vivo; procedure, shortened: as §3
[15] = Plasma clearance in Han Wistar rat at 0.25 mg/kg, iv by LC-MS/MS; assay type: ADME, organism-based; design: dose 0.25 mg/kg, route intravenous; procedure, shortened: as §3
[16] = tested on: Cavia porcellus; assay: Bronchodilatory activity against histamine-induced bronchospasm in guinea pig assessed as time taken for 50% recovery of bronchospasm at EC90 administered via nebulizer; assay type: functional; procedure, shortened: as §1
[17] = tested on: Cavia porcellus; assay: Bronchodilatory activity against histamine-induced bronchospasm in guinea pig assessed as time taken for 50% recovery of bronchospasm at 10-fold EC90 administered via nebulizer; assay type: functional; procedure, shortened: as §1
[18] = Stability of the compound in solid state at 4 degC after 18 days; assay type: physicochemical; settings: 432 h
[19] = tested on: Liver microsomes; assay: Metabolic stability of the compound in human liver microsomes assessed as formation of N-({[3-(4-{[6-({(2R)-2-Hydroxy-2-[4-hydroxy-3-(hydroxy methyl)phenyl]ethyl}amino) hexyl]oxy}butyl)phenyl]amino} carbonyl)glycine acetate; assay type: ADME, Microsome
Procedure, shortened: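 Incubated at 25 µM with human liver microsomes (and hepatocytes). Samples mixed with equal volume acetonitrile, centrifuged; supernatant analysed by reverse-phase gradient LC with electrospray MS detection for metabolites.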

[20] = Stability of the compound in methanol assessed as formation of methyl ester of N-({[3-(4-{[6-({(2R)-2-Hydroxy-2-[4-hydroxy-3-(hydroxy methyl)phenyl]ethyl}amino) hexyl]oxy}butyl)phenyl]amino} carbonyl)glycine acetate

Sequence of Beta-2 adrenergic receptor (Cavia porcellus, UniProt Q8K4Z4) (Q8K4Z4 whole entry): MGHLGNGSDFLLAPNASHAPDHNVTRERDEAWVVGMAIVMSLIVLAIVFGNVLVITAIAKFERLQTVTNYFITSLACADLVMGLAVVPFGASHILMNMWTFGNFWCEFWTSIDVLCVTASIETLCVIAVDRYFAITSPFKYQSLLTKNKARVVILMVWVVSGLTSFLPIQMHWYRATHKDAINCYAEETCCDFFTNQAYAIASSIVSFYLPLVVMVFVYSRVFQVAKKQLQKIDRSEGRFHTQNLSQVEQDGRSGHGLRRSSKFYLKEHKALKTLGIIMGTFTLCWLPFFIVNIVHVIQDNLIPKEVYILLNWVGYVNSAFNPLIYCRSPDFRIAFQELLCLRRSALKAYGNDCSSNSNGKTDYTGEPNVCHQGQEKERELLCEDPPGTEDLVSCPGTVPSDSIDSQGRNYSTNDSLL
Sequence of Beta-3 adrenergic receptor (P13945 whole entry): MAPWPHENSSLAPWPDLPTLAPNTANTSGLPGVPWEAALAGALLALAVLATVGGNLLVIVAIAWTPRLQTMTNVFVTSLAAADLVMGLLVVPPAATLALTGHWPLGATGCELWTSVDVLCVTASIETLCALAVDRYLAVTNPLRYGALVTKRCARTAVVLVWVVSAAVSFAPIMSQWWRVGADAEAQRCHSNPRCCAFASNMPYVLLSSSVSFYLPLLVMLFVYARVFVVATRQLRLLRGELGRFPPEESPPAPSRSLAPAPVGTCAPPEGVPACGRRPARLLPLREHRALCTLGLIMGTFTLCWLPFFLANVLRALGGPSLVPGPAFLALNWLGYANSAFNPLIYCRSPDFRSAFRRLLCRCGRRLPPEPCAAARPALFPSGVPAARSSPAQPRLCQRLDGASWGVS
Sequence of Beta-2 adrenergic receptor (Homo sapiens, UniProt P07550) (P07550 whole entry): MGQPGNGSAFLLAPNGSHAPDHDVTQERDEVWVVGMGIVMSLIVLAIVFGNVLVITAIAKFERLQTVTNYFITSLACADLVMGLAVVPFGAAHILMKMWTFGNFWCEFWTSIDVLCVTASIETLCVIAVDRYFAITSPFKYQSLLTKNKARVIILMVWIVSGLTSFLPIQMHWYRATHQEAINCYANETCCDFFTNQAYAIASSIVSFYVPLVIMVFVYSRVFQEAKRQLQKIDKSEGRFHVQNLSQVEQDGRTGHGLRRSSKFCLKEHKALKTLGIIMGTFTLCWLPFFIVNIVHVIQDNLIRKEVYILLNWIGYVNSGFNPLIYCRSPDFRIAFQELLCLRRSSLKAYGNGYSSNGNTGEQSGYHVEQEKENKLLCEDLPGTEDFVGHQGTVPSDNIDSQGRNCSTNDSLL
Sequence of Beta-1 adrenergic receptor (P08588 whole entry): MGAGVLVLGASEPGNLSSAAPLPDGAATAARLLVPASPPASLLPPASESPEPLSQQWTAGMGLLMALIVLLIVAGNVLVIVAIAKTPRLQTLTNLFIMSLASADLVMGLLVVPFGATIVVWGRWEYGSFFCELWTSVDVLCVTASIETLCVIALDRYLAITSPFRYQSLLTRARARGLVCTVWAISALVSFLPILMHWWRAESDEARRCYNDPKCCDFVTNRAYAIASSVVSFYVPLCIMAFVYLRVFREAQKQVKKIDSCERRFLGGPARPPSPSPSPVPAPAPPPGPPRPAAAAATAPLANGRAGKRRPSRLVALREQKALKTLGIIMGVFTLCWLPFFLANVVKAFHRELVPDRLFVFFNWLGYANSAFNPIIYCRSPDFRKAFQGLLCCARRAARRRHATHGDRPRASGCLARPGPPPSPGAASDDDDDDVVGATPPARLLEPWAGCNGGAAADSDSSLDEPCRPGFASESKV

Row | Compound | pEC50 [1] | Ratio [2] | pEC50 [3] | pEC50 [4] | pEC50 [5] | also measured
1 | CC(=O)O.O=C1CN(c2cccc(CCCCOCCCCCCNC[C@H](O)c3ccc(O)c(CO)c3)c2)C(=O)N1 | 8.60 | 0.4 | 6.50 | 6.70 | 8.60 | –
2 | OCc1cc(C(O)CNCCCCCCOCCCCc2ccccc2)ccc1O (stereo unspecified) [SALMETEROL] | 8.30 | – | – | – | – | EC90 [6]: 50 µM
3 | O=C1NC(=O)N(Cc2cccc(CCCCOCCCCCCNC[C@H](O)c3ccc(O)c(CO)c3)c2)C1=O | – | – | 7.60 | 7.30 | 9.10 | –
4 | O=C(O)CNC(=O)Nc1cccc(CCCCOCCCCCCNC[C@H](O)c2ccc(O)c(CO)c2)c1 [listing 1 of 2 here] | 9.00 | – | – | – | – | –
5 | CC(=O)O.O=C1CNC(=O)N1Cc1cccc(CCCCOCCCCCCNC[C@H](O)c2ccc(O)c(CO)c2)c1 | – | 1.62 | 7.40 | 6.90 | 8.90 | –
6 | O=c1cc[nH]c(=O)n1-c1cccc(CCCCOCCCCCCNC[C@H](O)c2ccc(O)c(CO)c2)c1 [listing 2 of 2 here] | – | – | 6.40 | 6.60 | 9.10 | –
7 | O=c1ccn(-c2cccc(CCCCOCCCCCCNC[C@H](O)c3ccc(O)c(CO)c3)c2)c(=O)[nH]1 | – | – | 7.30 | 7.30 | 8.90 | –

Second part, led by results:

Row | pEC50 [1] | Ratio [2] | pEC50 [3] | pEC50 [4] | pEC50 [5] | Compound | also measured
8 | 9.70 | – | – | – | – | O=c1cc[nH]c(=O)n1-c1cccc(CCCCOCCCCCCNC[C@H](O)c2ccc(O)c(CO)c2)c1 [listing 1 of 2 here] | –
9 | – | 0.48 | 7.20 | 6.70 | 9.10 | CC(=O)O.CC1(C)NC(=O)N(c2cccc(CCCCOCCCCCCNC[C@H](O)c3ccc(O)c(CO)c3)c2)C1=O | –
10 | – | 0.3 | 7.50 | 7.10 | 8.70 | CC(=O)O.O=C1CNC(=O)N1c1ccc(CCCCOCCCCCCNC[C@H](O)c2ccc(O)c(CO)c2)cc1 | –
11 | – | 0.46 | 6.70 | 6.70 | 8.60 | O=C1CNC(=O)N1c1ccccc1CCCCOCCCCCCNC[C@H](O)c1ccc(O)c(CO)c1 | –
12 | – | 0.91 | 7.10 | 6.80 | 9.60 | CC(=O)O.NC(=O)CN1C(=O)CN(c2cccc(CCCCOCCCCCCNC[C@H](O)c3ccc(O)c(CO)c3)c2)C1=O | –
13 | 9.10 | 0.86 | 7.00 | 7.10 | 9.20 | CC(=O)O.O=C1CNC(=O)N1c1cccc(CCCCOCCCCCCNC[C@H](O)c2ccc(O)c(CO)c2)c1 | EC90 [6]: 25 µM; bioavailability [7]: 5%; Cmax [8]: 12 ng/mL; half-life [9]: 120 min; Vd [10]: 0.8 L/kg; clearance [11]: 13 mL/min/kg; bioavailability [12]: 2%; Vd [13]: 2 L/kg; half-life [14]: 18 min; clearance [15]: 120 mL/min/kg; Time [16]: 12 h; Time [17]: 18 h; Stability [18]: Unstable; Stability [19]: Unstable; Stability [20]: Unstable
14 | – | 0.75 | 7.20 | 7.10 | 9.20 | CC(=O)O.O=C1CN(Cc2cccc(CCCCOCCCCCCNC[C@H](O)c3ccc(O)c(CO)c3)c2)C(=O)N1 | –
15 | – | 0.55 | 7.00 | 6.90 | 9.00 | O=C(O)CNC(=O)Nc1cccc(CCCCOCCCCCCNC[C@H](O)c2ccc(O)c(CO)c2)c1 [listing 2 of 2 here] | –
